Usually pIC50 stands for the IC50 on a negative log10 scale, so that one unit is a factor of ten. Lower therefore signals a high IC50.

Six compounds from ChEMBL document CHEMBL4145647, “Aniline-Tetramic Acids from the Deep-Sea-Derived Fungus Cladosporium sphaerospermum L3P3 Cultured with the HDAC Inhibitor SAHA” (J Nat Prod, 2018) can be followed below.

Structures are written as SMILES. pIC50: −log10 of the molar value. Where a name gives a salt, the structure may show the parent alone.

In the first test the test system is HL-60. As to the kind of experiment: Cytotoxicity against human HL60 cells after 72 hrs by MTT assay. It is filed as functional, cell-based. Conditions: HL-60, 72 h. In a few lines: (§1)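 Cells were checked for viability by Trypan blue counting, then plated at 8000 cells/well and exposed to test solution for 72 h. MTT reagents were then added, followed by a further 10 h incubation. Absorbance was read at 570 nm and IC50 reported in μM. Doxorubicin was the positive control.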
(Tetrazolium assays rely on reduction of a dye to a coloured formazan, in cell work by metabolically active cells.)
Turning to `CO[C@H](CC(Nc1ccccc1)=C1C(=O)NC(=C(C)C)C1=O)C[C@H](C)O`, the pIC50 is 5.55.
On the same count and under the same terms, the value for `CC(C)=C1NC(=O)C(=C(C[C@@H](C[C@H](C)O)Nc2ccccc2)Nc2ccccc2)C1=O` was 5.11.
In turn, `CC(C)=C1NC(=O)C(=C2C=CC[C@H](C)O2)C1=O` gave a pIC50 of 5.18.
On the same count and under the same terms, to `CO[C@@H](CC(Nc1ccccc1)=C1C(=O)NC(=C(C)C)C1=O)C[C@H](C)O` belongs less than 4.52; to `CC(C)=C1NC(=O)C(=C(C[C@H](C[C@H](C)O)Nc2ccccc2)Nc2ccccc2)C1=O`, 5.12.

For a further test, the system named is PC-3. As to the kind of experiment: Cytotoxicity against human PC3 cells after 72 hrs by SRB assay. Conditions: PC-3, 72 h. In general terms: In SRB staining, fixed cells bind dye roughly in proportion to their protein.
Consider `CO[C@H](CC(Nc1ccccc1)=C1C(=O)NC(=C(C)C)C1=O)C[C@H](C)O`, for which the pIC50 was 4.89.
`CC(C)=C1NC(=O)C(=C(C[C@@H](C[C@H](C)O)Nc2ccccc2)Nc2ccccc2)C1=O` had a pIC50 of less than 4.52.
On the same count and under the same terms, to `CC(C)=C1NC(=O)C(=C2C=CC[C@H](C)O2)C1=O` belongs 4.96; to `CO[C@@H](CC(Nc1ccccc1)=C1C(=O)NC(=C(C)C)C1=O)C[C@H](C)O`, less than 4.52.
The same measure, in the same setting: to `CC(C)=C1NC(=O)C(=C(C[C@H](C[C@H](C)O)Nc2ccccc2)Nc2ccccc2)C1=O` belongs 4.74.
The same measure, in the same setting: the value for `COc1cccc2c1C(=O)c1c(O)c3c(c(O)c1C2=O)C[C@@](O)(C(=O)CO)C[C@@H]3O[C@H]1C[C@H](N)[C@H](O)[C@H](C)O1` [DOXORUBICIN HYDROCHLORIDE] was 6.00.

The next test relates to MGC-803. Kind of test: Cytotoxicity against human MGC803 cells after 72 hrs by SRB assay. Conditions: MGC-803, 72 h.
Take `CO[C@H](CC(Nc1ccccc1)=C1C(=O)NC(=C(C)C)C1=O)C[C@H](C)O`: the pIC50 was 4.72.
The same measure, in the same setting: the value for `CC(C)=C1NC(=O)C(=C(C[C@@H](C[C@H](C)O)Nc2ccccc2)Nc2ccccc2)C1=O` was less than 4.52.
For `CC(C)=C1NC(=O)C(=C2C=CC[C@H](C)O2)C1=O`, the pIC50 is 4.66.
Still for that read-out and setting: to `CO[C@@H](CC(Nc1ccccc1)=C1C(=O)NC(=C(C)C)C1=O)C[C@H](C)O` belongs less than 4.52; to `CC(C)=C1NC(=O)C(=C(C[C@H](C[C@H](C)O)Nc2ccccc2)Nc2ccccc2)C1=O`, less than 4.52.

A further test concerns HCT-116. As to the kind of experiment: Cytotoxicity against human HCT116 cells after 72 hrs by SRB assay. Conditions: HCT-116, 72 h.
Compound `CO[C@H](CC(Nc1ccccc1)=C1C(=O)NC(=C(C)C)C1=O)C[C@H](C)O` showed a pIC50 of 4.96.
Still for that read-out and setting: the value for `CC(C)=C1NC(=O)C(=C(C[C@@H](C[C@H](C)O)Nc2ccccc2)Nc2ccccc2)C1=O` was less than 4.52; that for `CC(C)=C1NC(=O)C(=C2C=CC[C@H](C)O2)C1=O` was 4.92.
As to `CO[C@@H](CC(Nc1ccccc1)=C1C(=O)NC(=C(C)C)C1=O)C[C@H](C)O`, the pIC50 is less than 4.52.
Still for that read-out and setting: to `CC(C)=C1NC(=O)C(=C(C[C@H](C[C@H](C)O)Nc2ccccc2)Nc2ccccc2)C1=O` belongs 4.85.

Another test deals with SH-SY5Y. As to the kind of experiment: Cytotoxicity against human SH-SY5Y cells after 72 hrs by SRB assay.
Settings: not given
Compound `CO[C@H](CC(Nc1ccccc1)=C1C(=O)NC(=C(C)C)C1=O)C[C@H](C)O` showed a negative-log IC50 (pIC50) of 4.92.
On the same count and under the same terms, the value for `CC(C)=C1NC(=O)C(=C(C[C@@H](C[C@H](C)O)Nc2ccccc2)Nc2ccccc2)C1=O` was less than 4.52; that for `CC(C)=C1NC(=O)C(=C2C=CC[C@H](C)O2)C1=O` was 4.82; that for `CO[C@@H](CC(Nc1ccccc1)=C1C(=O)NC(=C(C)C)C1=O)C[C@H](C)O` was less than 4.52.
On the same count and under the same terms, to `CC(C)=C1NC(=O)C(=C(C[C@H](C[C@H](C)O)Nc2ccccc2)Nc2ccccc2)C1=O` belongs less than 4.52.

The subject of another test is K562. Kind of test: Cytotoxicity against human K562 cells after 72 hrs by MTT assay. It is filed as functional, cell-based. Conditions: K562, 72 h. In a few lines:
as §1
`CO[C@H](CC(Nc1ccccc1)=C1C(=O)NC(=C(C)C)C1=O)C[C@H](C)O` gave a pIC50 of 5.39.
Compound `CC(C)=C1NC(=O)C(=C(C[C@@H](C[C@H](C)O)Nc2ccccc2)Nc2ccccc2)C1=O` had a pIC50 of 5.17.
The same measure, in the same setting: the value for `CC(C)=C1NC(=O)C(=C2C=CC[C@H](C)O2)C1=O` was 5.35; that for `CO[C@@H](CC(Nc1ccccc1)=C1C(=O)NC(=C(C)C)C1=O)C[C@H](C)O` was less than 4.52; that for `CC(C)=C1NC(=O)C(=C(C[C@H](C[C@H](C)O)Nc2ccccc2)Nc2ccccc2)C1=O` was 5.23.
